Reference: ChEMBL document CHEMBL5303300, “EUbOPEN Chemogenomics Library - Multiplex” (2023)
“And” between values parts separate entries of the source, which are not always exact repeats. Identical values can stand only once.

Tested on: Fibroblast
Assay: Multiplex assay against human fibroblast
Type: toxicity, cell-based
Details: number of replicates 2
How it was run: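 With compound added, live cells were imaged on a CQ1 microscope at 37°C and 5% CO2; staining with Hoechst33342, BioTracker Green Microtubule Cytoskeleton Dye, MitoTracker Red and Annexin V Alexa Fluor 680 had been done at seeding. The CellPathfinder machine-learning gating scheme split cells into Hoechst high-intensity objects or normal cells, normal cells into healthy, pyknosed or fragmented nuclei, and pyknosed cells into mitotic or apoptotic. The tubulin, mitochondrial-mass and membrane-permeability phenotypes are per cents of healthy-nucleus cells.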

[1] = 12 h, 1 µM, compound concentration 1 uM
[2] = 12 h, 10 µM, compound concentration 10 uM
[3] = 24 h, 1 µM, compound concentration 1 uM
[4] = 24 h, 10 µM, compound concentration 10 uM
[5] = 48 h, 1 µM, compound concentration 1 uM
[6] = 48 h, 10 µM, compound concentration 10 uM

COc1ccncc1C(=O)NC(=O)Nc1ccc(-c2ccccc2)c(C(F)(F)F)c1
Population Apoptotic (%) [1]: 43% and 32%
Population Fragmented Nuclei (%) [1]: 7% and 12%
Population Healthy Nuclei (%) [1]: 73% and 71%
Population Hoechst High Intensity Objects (%) [1]: 0%
Population Membrane Permeable-Phenotype (%) [1]: 5% and 3%
Population Mitochondria Different-Phenotype (%) [1]: 1% and 2%
Population Mitotic Cells (%) [1]: 56% and 67%
Population Normal (%) [1]: 99% and 100%
Population Pyknosed Nuclei (%) [1]: 19% and 15%
Population Tubulin-Different-Phenotype (%) [1]: 6% and 5%
Total Cell Count [1]: 158 and 217
Population Apoptotic (%) [2]: 38% and 50%
Population Fragmented Nuclei (%) [2]: 8% and 16%
Population Healthy Nuclei (%) [2]: 69%
Population Hoechst High Intensity Objects (%) [2]: 0%
Population Membrane Permeable-Phenotype (%) [2]: 9% and 5%
Population Mitochondria Different-Phenotype (%) [2]: 2%
Population Mitotic Cells (%) [2]: 61% and 50%
Population Normal (%) [2]: 100%
Population Pyknosed Nuclei (%) [2]: 22% and 13%
Population Tubulin-Different-Phenotype (%) [2]: 22% and 16%
Total Cell Count [2]: 213 and 202
Population Apoptotic (%) [3]: 59% and 44%
Population Fragmented Nuclei (%) [3]: 19% and 15%
Population Healthy Nuclei (%) [3]: 61% and 68%
Population Hoechst High Intensity Objects (%) [3]: 0%
Population Membrane Permeable-Phenotype (%) [3]: 4% and 6%
Population Mitochondria Different-Phenotype (%) [3]: 1% and 2%
Population Mitotic Cells (%) [3]: 40% and 55%
Population Normal (%) [3]: 100%
Population Pyknosed Nuclei (%) [3]: 19% and 16%
Population Tubulin-Different-Phenotype (%) [3]: 12% and 10%
Total Cell Count [3]: 189 and 219
Population Apoptotic (%) [4]: 46% and 65%
Population Fragmented Nuclei (%) [4]: 10% and 18%
Population Healthy Nuclei (%) [4]: 66% and 70%
Population Hoechst High Intensity Objects (%) [4]: 0%
Population Membrane Permeable-Phenotype (%) [4]: 6% and 4%
Population Mitochondria Different-Phenotype (%) [4]: 0% and 2%
Population Mitotic Cells (%) [4]: 53% and 34%
Population Normal (%) [4]: 100%
Population Pyknosed Nuclei (%) [4]: 22% and 11%
Population Tubulin-Different-Phenotype (%) [4]: 19% and 12%
Total Cell Count [4]: 215 and 203
Population Apoptotic (%) [5]: 75% and 63%
Population Fragmented Nuclei (%) [5]: 13% and 16%
Population Healthy Nuclei (%) [5]: 69% and 74%
Population Hoechst High Intensity Objects (%) [5]: 0%
Population Membrane Permeable-Phenotype (%) [5]: 4% and 7%
Population Mitochondria Different-Phenotype (%) [5]: 0%
Population Mitotic Cells (%) [5]: 25% and 36%
Population Normal (%) [5]: 100% and 99%
Population Pyknosed Nuclei (%) [5]: 16% and 9%
Population Tubulin-Different-Phenotype (%) [5]: 4% and 6%
Total Cell Count [5]: 173 and 239
Population Apoptotic (%) [6]: 66%
Population Fragmented Nuclei (%) [6]: 9% and 16%
Population Healthy Nuclei (%) [6]: 79% and 77%
Population Hoechst High Intensity Objects (%) [6]: 0%
Population Membrane Permeable-Phenotype (%) [6]: 9% and 1%
Population Mitochondria Different-Phenotype (%) [6]: 0% and 1%
Population Mitotic Cells (%) [6]: 33%
Population Normal (%) [6]: 100%
Population Pyknosed Nuclei (%) [6]: 10% and 6%
Population Tubulin-Different-Phenotype (%) [6]: 11% and 4%
Total Cell Count [6]: 221 and 197

COc1ccc2cc(S(=O)(=O)N[C@H](CC(=O)N[C@H](Cc3ccc(CN4[C@H](C)CCC[C@@H]4C)cc3)C(=O)N(C)C(C)C)c3ccc4c(c3)OCO4)ccc2c1.Cl
Population Apoptotic (%) [1]: 31% and 54%
Population Fragmented Nuclei (%) [1]: 17% and 21%
Population Healthy Nuclei (%) [1]: 61% and 62%
Population Hoechst High Intensity Objects (%) [1]: 0%
Population Membrane Permeable-Phenotype (%) [1]: 6% and 11%
Population Mitochondria Different-Phenotype (%) [1]: 2% and 1%
Population Mitotic Cells (%) [1]: 68% and 45%
Population Normal (%) [1]: 100%
Population Pyknosed Nuclei (%) [1]: 20% and 16%
Population Tubulin-Different-Phenotype (%) [1]: 66% and 52%
Total Cell Count [1]: 155 and 275
Population Apoptotic (%) [2]: 57% and 44%
Population Fragmented Nuclei (%) [2]: 26% and 14%
Population Healthy Nuclei (%) [2]: 52% and 66%
Population Hoechst High Intensity Objects (%) [2]: 0%
Population Membrane Permeable-Phenotype (%) [2]: 20% and 17%
Population Mitochondria Different-Phenotype (%) [2]: 21% and 16%
Population Mitotic Cells (%) [2]: 42% and 55%
Population Normal (%) [2]: 99%
Population Pyknosed Nuclei (%) [2]: 20% and 19%
Population Tubulin-Different-Phenotype (%) [2]: 97% and 84%
Total Cell Count [2]: 160 and 258
Population Apoptotic (%) [3]: 43% and 66%
Population Fragmented Nuclei (%) [3]: 25% and 28%
Population Healthy Nuclei (%) [3]: 61% and 59%
Population Hoechst High Intensity Objects (%) [3]: 0%
Population Membrane Permeable-Phenotype (%) [3]: 0% and 5%
Population Mitochondria Different-Phenotype (%) [3]: 12% and 10%
Population Mitotic Cells (%) [3]: 56% and 33%
Population Normal (%) [3]: 100%
Population Pyknosed Nuclei (%) [3]: 13% and 12%
Population Tubulin-Different-Phenotype (%) [3]: 64% and 56%
Total Cell Count [3]: 171 and 286
Population Apoptotic (%) [4]: 80%
Population Fragmented Nuclei (%) [4]: 20% and 16%
Population Healthy Nuclei (%) [4]: 56% and 57%
Population Hoechst High Intensity Objects (%) [4]: 1% and 0%
Population Membrane Permeable-Phenotype (%) [4]: 14% and 7%
Population Mitochondria Different-Phenotype (%) [4]: 42% and 56%
Population Mitotic Cells (%) [4]: 19% and 20%
Population Normal (%) [4]: 98% and 99%
Population Pyknosed Nuclei (%) [4]: 23% and 25%
Population Tubulin-Different-Phenotype (%) [4]: 93% and 92%
Total Cell Count [4]: 159 and 220
Population Apoptotic (%) [5]: 77% and 72%
Population Fragmented Nuclei (%) [5]: 36% and 29%
Population Healthy Nuclei (%) [5]: 53% and 64%
Population Hoechst High Intensity Objects (%) [5]: 0%
Population Membrane Permeable-Phenotype (%) [5]: 2% and 3%
Population Mitochondria Different-Phenotype (%) [5]: 9% and 7%
Population Mitotic Cells (%) [5]: 22% and 27%
Population Normal (%) [5]: 99% and 100%
Population Pyknosed Nuclei (%) [5]: 9% and 5%
Population Tubulin-Different-Phenotype (%) [5]: 28% and 50%
Total Cell Count [5]: 326 and 194
Population Apoptotic (%) [6]: 88% and 86%
Population Fragmented Nuclei (%) [6]: 24% and 18%
Population Healthy Nuclei (%) [6]: 62% and 65%
Population Hoechst High Intensity Objects (%) [6]: 5% and 9%
Population Membrane Permeable-Phenotype (%) [6]: 8% and 10%
Population Mitochondria Different-Phenotype (%) [6]: 46% and 55%
Population Mitotic Cells (%) [6]: 11% and 13%
Population Normal (%) [6]: 94% and 90%
Population Pyknosed Nuclei (%) [6]: 12% and 15%
Population Tubulin-Different-Phenotype (%) [6]: 87% and 83%
Total Cell Count [6]: 138 and 202

COc1cc(N(C)c2ccnc3ccc(C(F)(F)F)cc23)cc(OC)c1OC
Population Apoptotic (%) [1]: 43% and 38%
Population Fragmented Nuclei (%) [1]: 7% and 10%
Population Healthy Nuclei (%) [1]: 68% and 65%
Population Hoechst High Intensity Objects (%) [1]: 0%
Population Membrane Permeable-Phenotype (%) [1]: 10% and 7%
Population Mitochondria Different-Phenotype (%) [1]: 0%
Population Mitotic Cells (%) [1]: 56% and 61%
Population Normal (%) [1]: 100% and 99%
Population Pyknosed Nuclei (%) [1]: 23% and 24%
Population Tubulin-Different-Phenotype (%) [1]: 21% and 18%
Total Cell Count [1]: 216 and 225
Population Apoptotic (%) [2]: 48% and 39%
Population Fragmented Nuclei (%) [2]: 6% and 11%
Population Healthy Nuclei (%) [2]: 77% and 63%
Population Hoechst High Intensity Objects (%) [2]: 0%
Population Membrane Permeable-Phenotype (%) [2]: 4% and 9%
Population Mitochondria Different-Phenotype (%) [2]: 5% and 4%
Population Mitotic Cells (%) [2]: 51% and 60%
Population Normal (%) [2]: 100%
Population Pyknosed Nuclei (%) [2]: 15% and 24%
Population Tubulin-Different-Phenotype (%) [2]: 33% and 40%
Total Cell Count [2]: 175 and 219
Population Apoptotic (%) [3]: 48% and 50%
Population Fragmented Nuclei (%) [3]: 7% and 13%
Population Healthy Nuclei (%) [3]: 69% and 59%
Population Hoechst High Intensity Objects (%) [3]: 0%
Population Membrane Permeable-Phenotype (%) [3]: 8% and 4%
Population Mitochondria Different-Phenotype (%) [3]: 1%
Population Mitotic Cells (%) [3]: 51% and 49%
Population Normal (%) [3]: 100% and 99%
Population Pyknosed Nuclei (%) [3]: 23% and 27%
Population Tubulin-Different-Phenotype (%) [3]: 24% and 14%
Total Cell Count [3]: 229 and 213
Population Apoptotic (%) [4]: 60% and 54%
Population Fragmented Nuclei (%) [4]: 9% and 12%
Population Healthy Nuclei (%) [4]: 71% and 66%
Population Hoechst High Intensity Objects (%) [4]: 0%
Population Membrane Permeable-Phenotype (%) [4]: 4%
Population Mitochondria Different-Phenotype (%) [4]: 3% and 6%
Population Mitotic Cells (%) [4]: 39% and 45%
Population Normal (%) [4]: 100% and 99%
Population Pyknosed Nuclei (%) [4]: 18% and 20%
Population Tubulin-Different-Phenotype (%) [4]: 27% and 30%
Total Cell Count [4]: 176 and 216
Population Apoptotic (%) [5]: 66% and 47%
Population Fragmented Nuclei (%) [5]: 8% and 14%
Population Healthy Nuclei (%) [5]: 73% and 61%
Population Hoechst High Intensity Objects (%) [5]: 0%
Population Membrane Permeable-Phenotype (%) [5]: 1% and 7%
Population Mitochondria Different-Phenotype (%) [5]: 0%
Population Mitotic Cells (%) [5]: 33% and 52%
Population Normal (%) [5]: 100%
Population Pyknosed Nuclei (%) [5]: 18% and 23%
Population Tubulin-Different-Phenotype (%) [5]: 10% and 12%
Total Cell Count [5]: 229 and 214
Population Apoptotic (%) [6]: 64% and 75%
Population Fragmented Nuclei (%) [6]: 9% and 12%
Population Healthy Nuclei (%) [6]: 72% and 70%
Population Hoechst High Intensity Objects (%) [6]: 0%
Population Membrane Permeable-Phenotype (%) [6]: 0% and 1%
Population Mitochondria Different-Phenotype (%) [6]: 3% and 5%
Population Mitotic Cells (%) [6]: 35% and 24%
Population Normal (%) [6]: 99% and 100%
Population Pyknosed Nuclei (%) [6]: 18% and 16%
Population Tubulin-Different-Phenotype (%) [6]: 35% and 25%
Total Cell Count [6]: 173 and 226
